Laboratory results from ChEMBL document CHEMBL5346868 (Eur J Med Chem, 2023).

Tests used:
[1] = Cytotoxicity against human RD cells by MTS assay; format: toxicity, cell-based
In short: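 Treated, uninfected RD or HeLa cells are run alongside the matching enterovirus CPE assays, with viability read by MTS. CC50 is the concentration giving a 50% adverse effect on host cells.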

[2] = tested on: Enterovirus A71; assay: Antiviral activity against human Enterovirus 71 BrCr infected in human RD cells assessed as reduction of virus induced cytopathic effect incubated for 3 days by MTS assay; format: functional, organism-based; conditions: Enterovirus A, 72 h
In short: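 Confluent RD cells (EMEM, 10% heat-inactivated FBS) are infected with ~100 CCID50 of EV71 BrCr and treated with a compound dilution series. After 3 days at 37 °C, 5% CO2, residual viability is measured by MTS. EC50 is the concentration giving 50% antiviral effect, from at least 2–3 independent experiments.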

[3] = tested on: Zika virus; assay: Antiviral activity against ZIKV MR766 infected in african green monkey Vero E6 cells assessed as decline in virus induced cytopathogenicity measured after 5 days by MTS based microscopic analysis; format: functional, organism-based; conditions: MR766, Vero C1008, 120 h
In short: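 Vero E6 cells (10^4/well) are seeded in MEM with 2% FCS and left to adhere overnight. Cells are then infected with ZIKV MR766 (passaged in C6/36 cells) and given 2-fold serial compound dilutions. After 5 days, CPE is scored by MTS and by microscopy of fixed, stained cells. EC50 is the 50% antiviral effect.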

[4] = tested on: Enterovirus A71; assay: Antiviral activity against human enterovirus 71 BrCr infected in human RD cells measured by colorometric based MTS/PMS method; format: functional, organism-based; conditions: Enterovirus A
In short: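 EV71 BrCr in confluent RD cells (MEM, 10% heat-inactivated FBS) infected with ~100 CCID50 and given a compound dilution series. Incubation was 3 days at 37 °C, 5% CO2, with residual viability read by MTS. EC50 is the concentration giving 50% antiviral effect. Toxicity was run in parallel on treated uninfected cells. Values are means of ≥2 independent experiments.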

[5] = Cytotoxicity against african green monkey Vero E6 cells by MTS assay; format: toxicity, cell-based, Vero C1008; conditions: chlorocebus sabaeus
In short: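 Cytotoxicity is measured on treated, uninfected Vero E6 cells in parallel with the antiviral assays, using a standard MTS assay. CC50 is the concentration causing a 50% adverse effect on host cells.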

[6] = Selectivity index, ratio of CC50 for human RD cells to EC50 for antiviral activity against human Enterovirus 71; format: toxicity; conditions: read-out: Ratio CC50/EC50
In short: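 SI is calculated as CC50 on uninfected RD cells divided by EC50 in the 3-day EV71 BrCr CPE-reduction MTS assay.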

[7] = tested on: SARS-CoV-2; assay: Antiviral activity against SARS-CoV-2 BetaCoV/Belgium/GHB-03021/2020 infected in african green monkey Vero cells assessed as decline in virus induced cytopathogenicity measured after 4 days by argon laser scanning microscopic analysis; format: functional, organism-based; conditions: Severe acute respiratory syndrome coronavirus 2, BetaCoV/Belgium/GHB-03021/2020, Vero, 96 h
[8] = tested on: Enterovirus A71; assay: Antiviral activity against human enterovirus 71 87-2008; format: functional, organism-based; conditions: Enterovirus A
[9] = tested on: Enterovirus A71; assay: Antiviral activity against human enterovirus 71; format: functional, organism-based; conditions: Enterovirus A

OC[C@H]1O[C@@H](n2cnc3c(NCc4cccc(C(F)(F)F)c4)ncnc32)[C@H](O)[C@@H]1O showed a CC50 [1] greater than 100000 nM, an EC50 [2] of 36 nM and an EC50 [3] greater than 100000 nM. It also gave an EC50 [4] of 68 nM, a CC50 [5] greater than 100000 nM and a selectivity ratio [6] greater than 2770. The EC50 [7] was greater than 100000 nM.

Work on CCC(CC)COC(=O)[C@H](C)N[P@](=O)(OC[C@H]1O[C@@](C#N)(c2ccc3c(N)ncnn23)[C@H](O)[C@@H]1O)Oc1ccccc1 yielded a CC50 [5] greater than 10000 nM, an EC50 [7] of 58 nM and an EC50 [8] of 991 nM.

In the case of OC[C@H]1O[C@@H](n2cnc3c(NCc4ccccc4)ncnc32)[C@H](O)[C@@H]1O [N6-BENZYLADENOSINE], the EC50 [9] is reported as 280 nM.
